Results: article PMC2190483 (The Journal of Experimental Medicine, 1976)

What was measured:
[1] = tested on: human eosinophils; assay: Cross-deactivation of eosinophils, assessed by response to C5a; type: cell-based; settings: 10-12 M tetrapeptide pretreatment; Fig. 4
Summary of the method: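 Eosinophils in HBSS-ovalbumin were pretreated 2–40 min at 37°C with graded valyl- or alanyl-tetrapeptide and washed three times. They were then challenged in a Boyden chamber with C5a at the level derived from 2.5 µg equivalent of C5/ml. C5a came from tryptic digestion of human plasma C5, heated 20 min at 61°C and centrifuged. Results are % of buffer-treated control, mean ±1 SD, three experiments.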

[2] = tested on: human eosinophils; assay: Chemotactic deactivation of eosinophils, assessed by response to Val-Gly-Ser-Glu; type: cell-based; settings: for deactivation (qualitative): 10-r' M tetrapeptide, response to valyl-tetrapeptide, Fig. 3
Summary of the method: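 Leukocytes from hypereosinophilic donors were dextran-sedimented, washed and resuspended in HBSS with 0.4% ovalbumin and Tris-HCl pH 7.4. Eosinophils were preincubated 2–40 min at 37°C with graded valyl- or alanyl-tetrapeptide, then washed three times. They were then challenged in a Boyden chamber (3-µm filter) with 10^-7 M valyl-tetrapeptide. Residual response is given as % of buffer-treated cells, mean ±1 SD of three experiments.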

[3] = tested on: human eosinophils; assay: Suppression of the eosinophil chemotactic response to C5a by tripeptides; type: cell-based; settings: for inhibition of response to C5a: pretreatment with 10^-7 M tripeptide followed by washing; for inhibition of the C5a-stimulated response: 10^-7 M tripeptide added with the stimulus
Summary of the method: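 NH2-terminal tripeptide was added to the stimulus compartment with C5a in two experiments. In three experiments, eosinophils were pretreated with COOH-terminal tripeptide and washed. The C5a stimulus was a tryptic digest of purified human plasma C5, heat-treated 20 min at 61°C.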

[4] = tested on: neutrophils; assay: Neutrophil chemotaxis to valyl-tetrapeptide and its inhibition by tripeptides; type: cell-based, human; settings: for irreversible inhibition of the neutrophil response: response to 10^-7 M valyl-tetrapeptide; for inhibition of the response of neutrophils: tripeptide added to the stimulus, equimolar to valyl-tetrapeptide; for chemotactic response of neutrophils: valyl-tetrapeptide stimulus, neutrophils purified to 98%
Summary of the method: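 Neutrophils from normal donors were isolated on Ficoll-Hypaque to 98% purity, washed and resuspended in HBSS-ovalbumin. They were tested in modified Boyden chambers with a 3-µm filter against 10^-7 M valyl-tetrapeptide, with or without NH2- or COOH-terminal tripeptide, for 2½–3 h at 37°C. Migrated cells were counted blind in 10 hpf from duplicate chambers as net neutrophils/hpf.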

[5] = tested on: human eosinophils; assay: Modulation; type: cell-based; settings: for irreversible inhibition of the eosinophil response to 10-7 M valyl-tetrapeptide: neutrophil comparison; for inhibition of response to 10-7 M valyl-tetrapeptide: pretreatment with 10^-7 M tripeptide followed by washing; for inhibition of the valyl-tetrapeptide effect: 10^-7 M tripeptide added with the stimulus
Summary of the method: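 Tripeptides or amides were added to the stimulus compartment with 10^-7 M valyl-tetrapeptide or to the cell compartment. Alternatively, eosinophils were preincubated with them 20 min at 37°C and washed three times. Migration in a modified Boyden chamber (3-µm filter, 2½–3 h, 37°C) was counted as net eosinophils/hpf. It is expressed as % of the response of buffer-treated cells.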

[6] = tested on: human eosinophils; assay: Eosinophil chemotaxis in modified Boyden chambers; type: cell-based; settings: for chemotactic activity (qualitative): eosinophils; for magnitude of the maximum eosinophil response (rank among tetrapeptides): Discussion, Fig. 1
Summary of the method: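 Blood from donors with 26–89% eosinophilia was citrate/dextran-sedimented 30 min at 37°C and centrifuged 100 g for 10 min. Leukocytes were washed three times into HBSS-0.4% ovalbumin-Tris pH 7.4. Stimuli in the lower compartment were separated from cells by a 3-µm filter, incubated 2½–3 h at 37°C. Fixed, stained filters were read blind at background depth (2–8 cells/hpf), 10 hpf from duplicate chambers, as net cells/hpf.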

[7] = tested on: human eosinophils; type: cell-based
Summary of the method: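 Eosinophils were pretreated 20 min at 37°C with deactivating valyl-tetrapeptide or COOH-terminal tripeptide, with Val-Gly-Ser present at graded concentrations. They were then washed three times. Residual chemotactic response to 10^-7 M valyl-tetrapeptide was measured in Boyden chambers. It is expressed as mean % of buffer-exposed control response, from two experiments with different donors.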

Ala-Gly-Ser-Glu
effect on eosinophil responsiveness to C5a [1]: did not decrease | deactivation (qualitative) [2]: substantial deactivation

Gly-Ser-Glu
inhibition of response to C5a ([3]; experiment 1 of three): 71% | inhibition of response to C5a ([3]; experiment 2 of three): 53% | inhibition of response to C5a ([3]; experiment 3 of three): 37% | irreversible inhibition of the neutrophil response ([4]; experiment 1): 33% | irreversible inhibition of the neutrophil response ([4]; experiment 2): 28% | effect when mixed with stimulus ([5]; 10^-7 M mixed with an equimolar quantity of valyl-tetrapeptide stimulus): ineffective | irreversible inhibition of the eosinophil response to 10-7 M valyl-tetrapeptide ([5]; experiment 1): 61% | irreversible inhibition of the eosinophil response to 10-7 M valyl-tetrapeptide ([5]; experiment 2): 74% | inhibition of response to 10-7 M valyl-tetrapeptide ([5]; experiment 2 of three): 62% | inhibition of response to 10-7 M valyl-tetrapeptide ([5]; experiment 3 of three): 48% | chemotactic activity (qualitative) [6]: only marginally chemotactic

Leu- Ser-Glu [Leu-Ser-Glu]
maximum activity as fraction of maximum chemotactic activity of tetrapeptides ([6]; versus maximum obtained with 10^-7 M tetrapeptides, Fig. 2): approximately two-thirds

Leu-Gly-Ser-Glu
magnitude of the maximum eosinophil response (rank among tetrapeptides) [6]: the least

Phe-Gly-Ser-Glu
magnitude of the maximum eosinophil response (rank among tetrapeptides) [6]: greatest maximum response | deactivating activity (qualitative) ([2]; at 10^-6 M): comparable to 10-~ M alanyl-tetrapeptide | deactivating activity (qualitative) ([2]; at 10^-7 M): minimally evident

Val-Gly-Ser
protection against the COOH-terminal tripeptide ([7]; at an equimolar concentration or at a 10-fold excess): no protection | protection from deactivation by valyl-tetrapeptide ([7]; equimolar concentration of tripeptide and deactivating valyl-tetrapeptide): 40-50% | protection from deactivation by valyl-tetrapeptide (qualitative) ([7]; tripeptide at 10^-7 M with 10^-8 M valyl-tetrapeptide): completely protective | inhibition of the C5a-stimulated response ([3]; experiment 1 of two): 18% | inhibition of the C5a-stimulated response ([3]; experiment 2 of two): 29% | reduction of the neutrophil response to 10-7 M valyl-tetrapeptide ([4]; equimolar concentrations, Discussion): Approximately 50% | inhibition of the response of neutrophils ([4]; experiment 1): 49% | inhibition of the response of neutrophils ([4]; experiment 2): 54% | inhibition of the valyl-tetrapeptide effect ([5]; experiment 1 of two): 47% | inhibition of the valyl-tetrapeptide effect ([5]; experiment 2 of two): 61% | inhibition of the eosinophil response ([5]; on the stimulus side with 10^-7 M valyl-tetrapeptide, equimolar concentrations, Discussion, Fig. 5): 50-60% | inhibition of the eosinophil response ([5]; tripeptide added to the 10^-7 M tetrapeptide stimulus at approximately an equimolar concentration, Fig. 5, Results): 50% | chemotactic activity (qualitative) [6]: only marginally chemotactic

Val-Gly-Ser-Glu
effect on eosinophil responsiveness to C5a [1]: did not decrease | chemotactic response of neutrophils ([4]; experiment 1): 16.9 neutrophils/hpf | chemotactic response of neutrophils ([4]; experiment 2): 21.4 neutrophils/hpf | control chemotactic response ([6]; 10^-7 M stimulus, Table I, donor 2 (37% eosinophilia)): 12.3 net eosinophils per hpf | control chemotactic response ([6]; 10^-7 M stimulus, Table II, experiment 2, buffer-exposed cells): 11.7 net eos/hpf | chemotactic response of eosinophils ([6]; valyl-tetrapeptide stimulus, neutrophil comparison, experiment 2): 15.3 eosinophils (eos)/hpf | deactivation (qualitative) [2]: substantial deactivation

B1: C5a: prepared by tryptic digestion of purified C5 prepared from human plasma (protein, UniProt P01031 678-751, looked up)
C5a anaphylatoxin: TLQKKIEEIAAKYKHSVVKKCCYDGACVNNDETCEQRAARISLGPRCIKAFTECCVVASQLRANISHKDMQLGR
modifications: C5a anaphylatoxin
control chemotactic response ([6]; C5a derived from 2.5 µg equivalent of C5/ml, Fig. 4, donor 2 (43% eosinophilia)): 16.5 net eos/hpf | control chemotactic response ([6]; C5a derived from 2.5 µg equivalent of C5/ml, Fig. 4, donor 3 (59% eosinophilia)): 18.8 net eos/hpf
